Assay results collected from several papers.
Compare with care: the assays were run in different laboratories.
Target: Insulin receptor-related protein (INSRR, Homo sapiens, UniProt P14616)

c1cnn2ncc(-c3ccnc(N4CCC45COC5)n3)c2c1  remaining binding (binding; 1 µM): 93%
COc1ncc2cc3ccccc3nc2c1C#N  remaining binding (cell-free assay; competition with immobilised ligand; 5 µM): 100%
CCC(=O)N[C@H]1CC[C@@H](C(=O)N(C)c2ccc(-c3nc4ccccc4o3)cc2)C1  remaining binding (cell-free assay; competition with immobilised ligand; 1 µM): 100%
CN(c1nccc(-c2cnn3ncccc23)n1)C1CC1  remaining binding (binding; 1 µM): 100%
CCN1CCN(Cc2ccc(C(=O)Nc3ccc(C)c(Oc4ccc5c(c4)CC(=O)N5)c3)cc2C(F)(F)F)CC1  remaining binding (binding; competition with immobilised ligand; 1 µM): 93%
O=C(NCCCN1CCOCC1)c1ccc(Nc2ncc(Cl)c(-c3ccc(Cl)s3)n2)cc1  remaining binding (binding; competition with immobilised ligand; 1 µM): 59%
CN(C)C(=O)Cn1cc(-c2nc(C3(c4ccc(-c5cnc(N)nc5)cc4)CC3)no2)cn1  remaining binding (cell-free assay; competition with immobilised ligand; 1 µM): 100%
CNC(=O)[C@@H]1CC[C@@H](n2c(-c3ccc4cnccc4c3)nc3ccc(C(=O)NCc4cccc(C(N)=O)c4)cc32)C1  remaining binding (binding; competition with immobilised ligand; 1 µM): 92%
FC(F)(F)Oc1cccc(-c2cnc3ccc(-c4ccncc4)nn23)c1  remaining binding (cell-free assay; competition with immobilised ligand; 5 µM): 96%
O=C(c1ccc(Nc2nccc(-c3cc4ccccc4s3)n2)cc1)N1CCC(N2CCCC2)CC1  remaining binding (binding; competition with immobilised ligand; 1 µM): 99%
CNCc1ccccc1-c1csc([C@@H](C)Nc2nc(C)nc3cc(OC)c(OC)cc23)c1  remaining binding (cell-free assay; competition with immobilised ligand; 1 µM): 95%
Cc1cnn2ncc(-c3ccnc(N(C)C)n3)c2c1  remaining binding (binding; 1 µM): 97%
O=C(NCC1CCOCC1)c1n[nH]cc1NC(=O)c1c(F)cccc1F  remaining binding (binding; competition with immobilised ligand; 1 µM): 88%
CN(C)c1ncc(F)c(-c2cnn3ncccc23)n1  remaining binding (binding; 1 µM): 100%
O=C(NCCCC1CCCCC1)c1ccc(CNC(=O)c2cnn(-c3ccccc3)c2C(F)(F)F)cc1  remaining binding (cell-free assay; competition with immobilised ligand; 0.1 µM): 100%
O=C(NCCCN1CCOCC1)c1ccc(Nc2nccc(-c3cc4ccccc4s3)n2)cc1  remaining binding (binding; competition with immobilised ligand; 1 µM): 100%
N[C@@H]1CCN(c2nccc(-c3cnn4ncccc34)n2)C1  remaining binding (binding; 1 µM): 100%
CNC(=O)Nc1ccc2c(c1)CC[C@@]21OC(=O)N(CC(=O)N(Cc2ccc(F)cc2)[C@@H](C)C(F)(F)F)C1=O  remaining binding (cell-free assay; competition with immobilised ligand; 1 µM): 96%
COc1cnc(Nc2cccc(S(N)(=O)=O)c2)nc1N1CCN(c2ccccc2)CC1  remaining binding (binding; competition with immobilised ligand; 1 µM): 100%
c1cncc(-c2cccc(Nc3nccc(NC4CCCCC4)n3)c2)c1  remaining binding (binding; competition with immobilised ligand; 10 µM): 74%
Cc1nc(C2CCN(C(=O)c3ccc(OC(F)(F)F)cc3N)CC2)c2ncc(N3CCN(C)CC3)cc2n1  remaining binding (cell-free assay; competition with immobilised ligand; 1 µM): 100%
C[C@H]1CCN(c2nccc(-c3cnn4ncccc34)n2)C1  remaining binding (binding; 1 µM): 98%
